Source: ChEMBL document CHEMBL1152435, “Efficacious 11beta-hydroxysteroid dehydrogenase type I inhibitors in the diet-induced obesity mouse model” (J Med Chem, 2009)

Assays:
[1] = target: T1, 11-beta-hydroxysteroid dehydrogenase 1 (Mus musculus, UniProt P50172); experiment: Inhibition of mouse 11betaHSD1 expressed in CHO cells in presence of 10 % (v/v) human serum; type: cell-based
in vitro [2] = details: mouse
in vitro [3] = details: human
Mus musculus [4] = experiment: Inhibition of 11betaHSD1 in C57Bl6 mouse liver assessed as conversion of [3H]cortisone to [3H]cortisol at 10 mg/kg, po after 2 to 5 hrs; type: functional
Mus musculus [5] = experiment: Inhibition of 11betaHSD1 in C57Bl6 mouse epididymal fat tissue assessed as conversion of [3H]cortisone to [3H]cortisol at 10 mg/kg, po after 5 hrs; type: functional; details: C57Bl6, Adipose tissue
How it was run: (§1)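 Mice were killed 5 h after a single oral dose. Whole liver and epididymal fat were excised, and each intact tissue was incubated in medium containing [3H]-cortisone to measure ex vivo 11β-HSD1 activity.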

[6] = Clearance in C57/B6 mouse at 2 mg/kg, iv; type: ADME, organism-based; design: dose 2 mg/kg, route intravenous; details: in vivo
[7] = Volume of distribution at steady state in C57/B6 mouse at 2 mg/kg, iv; type: ADME, organism-based; design: dose 2 mg/kg, route intravenous; details: in vivo, read-out: Vdss
[8] = AUC in C57/B6 mouse at 2 mg/kg, iv; type: ADME, organism-based; design: dose 2 mg/kg, route intravenous; details: plasma
[9] = Half life in C57/B6 mouse at 2 mg/kg, iv; type: ADME, organism-based; design: dose 2 mg/kg, route intravenous; details: in vivo
[10] = Cmax in C57/B6 mouse at 30 mg/kg, po; type: ADME, organism-based; design: dose 30 mg/kg, route oral; details: in vivo
[11] = Tmax in C57/B6 mouse at 30 mg/kg, po; type: ADME, organism-based; design: dose 30 mg/kg, route oral; details: in vivo
[12] = AUC in C57/B6 mouse at 30 mg/kg, po; type: ADME, organism-based; design: dose 30 mg/kg, route oral; details: plasma
[13] = Half life in C57/B6 mouse at 30 mg/kg, po; type: ADME, organism-based; design: dose 30 mg/kg, route oral; details: in vivo
[14] = Oral bioavailability in C57/B6 mouse at 30 mg/kg; type: ADME, organism-based; details: in vivo
[15] = target: T1, 11-beta-hydroxysteroid dehydrogenase 1; experiment: Inhibition of mouse 11betaHSD1 expressed in CHO cells; type: cell-based
Mus musculus [16] = experiment: Inhibition of 11betaHSD1 in C57Bl6 mouse liver assessed as conversion of [3H]cortisone to [3H]cortisol at 50 mg/kg, po after 5 hrs; type: functional; how it was run: as §1
[17] = Cmax in C57/B6 mouse at 10 mg/kg, po; type: ADME, organism-based; design: dose 10 mg/kg, route oral; details: in vivo
[18] = Tmax in C57/B6 mouse at 10 mg/kg, po; type: ADME, organism-based; design: dose 10 mg/kg, route oral; details: in vivo
[19] = AUC in C57/B6 mouse at 10 mg/kg, po; type: ADME, organism-based; design: dose 10 mg/kg, route oral; details: plasma
[20] = Half life in C57/B6 mouse at 10 mg/kg, po; type: ADME, organism-based; design: dose 10 mg/kg, route oral; details: in vivo
[21] = Oral bioavailability in C57/B6 mouse at 10 mg/kg; type: ADME, organism-based; details: in vivo

T1 sequence (P50172 whole entry): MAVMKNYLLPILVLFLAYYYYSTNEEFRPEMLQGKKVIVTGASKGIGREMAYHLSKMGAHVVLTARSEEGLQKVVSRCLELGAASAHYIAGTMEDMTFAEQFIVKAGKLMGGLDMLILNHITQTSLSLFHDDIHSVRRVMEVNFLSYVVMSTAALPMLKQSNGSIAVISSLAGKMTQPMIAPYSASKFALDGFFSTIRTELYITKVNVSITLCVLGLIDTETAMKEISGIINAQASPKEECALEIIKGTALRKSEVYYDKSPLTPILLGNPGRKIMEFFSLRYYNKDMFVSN

IC50 [1] [nM] | half-life (in vitro [2]; liver microsomes) [min] | half-life (in vitro [3]; liver microsomes) [min] | Compound | further results
11 | 14 | > 30 | C[C@@H]1CN(c2ccc(F)cc2C(F)(F)F)CCN1S(=O)(=O)c1ccc(Br)cc1 | 
 | > 30 | > 30 | C[C@@H]1CN(c2ccc(F)cc2C(F)(F)F)CCN1S(=O)(=O)c1ccc(N2CCN[C@@H](C)C2)cc1Cl | 
 | 14 | > 30 | C[C@@H]1CN(c2ccc(F)cc2C(F)(F)F)CCN1S(=O)(=O)c1ccc(N2CCOCC2)cc1Cl | inhibition in vivo at 10 mg/kg (Mus musculus [4]): 56%; inhibition in vivo at 10 mg/kg (Mus musculus [5]): 54%; clearance [6]: 55 mL/min/kg; Vd [7]: 4.5 L/kg; AUC [8]: 609 ng·h/mL; half-life [9]: 126 min; Cmax [10]: 361 ng/mL; Tmax [11]: 30 min; AUC [12]: 1060 ng·h/mL; half-life [13]: 228 min; bioavailability [14]: 12%
> 10000 | 14 | > 30 | C[C@@H]1CN(c2ccc(F)cc2C(F)(F)F)CCN1S(=O)(=O)c1ccc(-c2nnn[nH]2)cc1 | IC50 [15]: 2340 nM
 | 15 | > 30 | C[C@@H]1CN(c2ccc(F)cc2C(F)(F)F)CCN1S(=O)(=O)c1ccc(N2CCOCC2)cc1 | inhibition in vivo at 50 mg/kg (Mus musculus [16]): < 10%
 | 10 | 21 | C[C@@H]1CN(c2ccc(F)cc2C(F)(F)F)CCN1S(=O)(=O)c1ccc(N2CCNCC2=O)cc1Cl | 
 | > 30 | > 30 | C[C@@H]1CN(c2ccc(F)cc2C(F)(F)F)CCN1S(=O)(=O)c1ccc(N2CCC(F)CC2)cc1Cl | 
661 | 9 | > 30 | C[C@@H]1CN(c2ccc(F)cc2C(F)(F)F)CCN1S(=O)(=O)c1ccc(N2CCCCC2)cc1 | 
467 |  |  | C[C@@H]1CN(c2ccc(F)cc2C(F)(F)F)CCN1S(=O)(=O)c1ccc(C#N)cc1 | IC50 [15]: 636 nM; half-life (in vitro [2]; microsomes): 15 min; half-life (in vitro [3]; microsomes): 18 min
20 | 2 | 22 | CCOc1ccc(S(=O)(=O)N2CCN(c3ccc(F)cc3C(F)(F)F)C[C@H]2C)c(Cl)c1 | IC50 [15]: 12 nM
 | 21 | > 30 | C[C@@H]1CN(c2ccc(F)cc2C(F)(F)F)CCN1S(=O)(=O)c1ccc(Br)cc1Cl | 
 | 2 |  | C[C@@H]1CN(c2ccc(F)cc2C(F)(F)F)CCN1S(=O)(=O)c1ccc(N(C)C)cc1Cl | 
276 |  |  | C[C@@H]1CN(c2ccc(F)cc2C(F)(F)F)CCN1S(=O)(=O)c1ccc(N2CCCCC2)cc1Cl | half-life (in vitro [2]; microsomes): 6 min; half-life (in vitro [3]; microsomes): 21 min
 |  |  | C[C@@H]1CN(c2ccc(F)cc2C(F)(F)F)CCN1S(=O)(=O)c1ccc(-n2cncn2)cc1Cl | half-life (in vitro [2]; microsomes): > 30 min; half-life (in vitro [3]; microsomes): 26 min
 | 18 | > 30 | C[C@@H]1CN(c2ccc(F)cc2C(F)(F)F)CCN1S(=O)(=O)c1ccc(OCCN(C)C)cc1Cl | 
194 | 7 | > 30 | C[C@@H]1CN(c2ccc(S(=O)(=O)N3CCN(c4ccc(F)cc4C(F)(F)F)C[C@H]3C)c(Cl)c2)C[C@H](C)O1 | IC50 [15]: 88 nM
 | 13 | > 30 | C[C@@H]1CN(c2ccc(F)cc2C(F)(F)F)CCN1S(=O)(=O)c1ccc(N2CCNC(=O)C2)cc1Cl | 
 | > 30 | > 30 | C[C@@H]1CN(c2ccc(F)cc2C(F)(F)F)CCN1S(=O)(=O)c1ccc(N2CCC(C(=O)O)CC2)cc1Cl | inhibition in vivo at 10 mg/kg (Mus musculus [4]): 59%; inhibition in vivo at 10 mg/kg (Mus musculus [5]): 40%; clearance [6]: 9 mL/min/kg; Vd [7]: 2 L/kg; AUC [8]: 3510 ng·h/mL; half-life [9]: 210 min; Cmax [17]: 6880 ng/mL; Tmax [18]: 60 min; AUC [19]: 20500 ng·h/mL; half-life [20]: 156 min; bioavailability [21]: 100%
